Experimental data as given in paper PMC4879609 (Molecular microbiology, 2016).
Where “and” joins values, the source holds several entries; their conditions need not be identical. Equal values may be shown once. Read-outs that look alike come from different tables or passages of the source.

How the values were obtained:
[1] = target: T1, LdIMPDH (Leishmania donovani, UniProt P21620); assay: Rate zonal centrifugation, quaternary structure of LdIMPDH; design: species or system L. donovani; details: saturating nucleotide, glycerol gradient
[2] = target: LdIMPDH CBS domain (His6-impdh112-223) (Leishmania donovani, UniProt P21620); assay: Intrinsic fluorescence binding to LdIMPDH CBS domain; design: species or system L. donovani
[3] = target: LmGMPR CBS domain (His6-gmpr92-222) (Leishmania major, UniProt Q4QEB3); assay: Intrinsic fluorescence binding to LmGMPR CBS domain; design: species or system L. major
[4] = target: T2, LmGMPR (Leishmania major, UniProt Q4QEB3); assay: Rate zonal centrifugation, quaternary structure of LmGMPR; design: species or system L. major; details: saturating (1.0 mM) nucleotide, 5–40% glycerol gradient
T2 sequence (Q4QEB3 1-492): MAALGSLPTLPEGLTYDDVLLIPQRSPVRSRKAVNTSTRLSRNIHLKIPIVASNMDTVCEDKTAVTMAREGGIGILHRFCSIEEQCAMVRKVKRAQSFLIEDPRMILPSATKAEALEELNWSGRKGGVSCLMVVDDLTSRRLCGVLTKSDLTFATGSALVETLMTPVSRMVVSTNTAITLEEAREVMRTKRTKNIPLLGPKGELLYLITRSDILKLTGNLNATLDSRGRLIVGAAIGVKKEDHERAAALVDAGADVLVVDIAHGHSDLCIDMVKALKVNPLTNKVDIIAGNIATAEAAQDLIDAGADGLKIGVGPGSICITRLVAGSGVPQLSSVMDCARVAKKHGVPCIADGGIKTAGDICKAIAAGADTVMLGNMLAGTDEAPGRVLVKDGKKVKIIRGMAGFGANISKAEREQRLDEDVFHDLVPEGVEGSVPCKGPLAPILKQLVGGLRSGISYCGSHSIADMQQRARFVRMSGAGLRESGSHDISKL
Method in brief: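 Recombinant LmGMPR expressed in GMPR-deficient E. coli and purified by ammonium sulfate fractionation and Cibacron blue chromatography. Spun at 34,000 rpm for 16 h at 4 °C; 50 μg bovine hemoglobin as internal standard.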

[5] = target: T1, LdIMPDH; assay: biochemical; assay type: binding
[6] = target: T2, LmGMPR; assay: Steady-state kinetic analysis of LmGMPR; assay type: biochemical, L. major; details: for Increase in NADPH Km value: saturating concentrations of GMP
[7] = target: T2, LmGMPR; assay: Fluorescence titration of nucleotide binding to full length LmGMPR; design: species or system L. major
[8] = target: T1, LdIMPDH; details: read-out: inhibition constant (Ki); ref Dobie et al., 2007; cited from earlier work
[9] = target: eukaryotic IMPDH enzymes, including human and Leishmania; details: literature values; cited from earlier work
[10] = tested on: Leishmania; assay: Leishmania growth in media with defined purine source in presence of MPA; assay type: cell-based; details: media supplemented with either guanine or xanthine (Fig. S2)
[11] = target: Leishmania major guanosine 5'-monophosphate reductase (Leishmania major); assay: rate zonal centrifugation on a glycerol gradient
[12] = target: the molecule itself; assay: rate zonal centrifugation on a glycerol gradient
[13] = target: the molecule itself; assay: rate zonal centrifugation on a glycerol gradient; remark: listed apart in the source
[14] = 20 μM LdIMPDH, single phase binding isotherm
[15] = read-out: Kd1, 26 μM LmGMPR, no NADPH, fluorescence at 335 nm

## Nc1ncnc2c1ncn2[C@@H]1O[C@H](COP(=O)(O)O)[C@@H](O)[C@H]1O [AMP]
[1]
  Quaternary structure of LdIMPDH: tetrameric structure

## Nc1ncnc2c1ncn2[C@@H]1O[C@H](COP(=O)(O)OP(=O)(O)OP(=O)(O)O)[C@@H](O)[C@H]1O [ATP]
[2]; intrinsic fluorescence changes
  Kd: 148 ± 19 µM
[3]; up to 3.0 mM
  Binding saturation: saturation binding was not attained
[1]
  Quaternary structure of LdIMPDH: tetrameric structure
[4]
  Quaternary structure of LmGMPR: monomeric and dimeric forms
[5]; [14]
  Kd: 130 ± 11 µM
[6]; 1.0 mM ATP
  Decrease in Vmax value: ~ 4 fold
  Increase in GMP Ks (Km) value: 10 fold and ~ 10 fold
[6]
  Increase in NADPH Km value: ~ 2 fold
[7]; [15]
  Kd: 87 ± 24 µM

## Nc1nc2c(ncn2[C@@H]2O[C@H](COP(=O)(O)O)[C@@H](O)[C@H]2O)c(=O)[nH]1 [GMP, guanosine 5′-monophosphate]
[3]
  Kd: 333 ± 27 µM
[1]
  Quaternary structure of LdIMPDH: tetrameric structure
[4]
  Quaternary structure of LmGMPR: stabilized the formation of the LmGMPR tetramer
[8]
  Ki: ~200 µM
[5]
  Kd: 66 ± 7 µM
[7]
  Kd: 20 ± 2 µM

## Nc1nc2c(ncn2[C@@H]2O[C@H](COP(=O)(O)OP(=O)(O)OP(=O)(O)O)[C@@H](O)[C@H]2O)c(=O)[nH]1 [GTP]
[3]; single phase binding isotherm, 35 μM His6-gmpr92-222
  Kd: 188 ± 19 µM
[4]
  Quaternary structure of LmGMPR: stabilized the formation of the LmGMPR tetramer
[5]; [14]
  Kd: 67 ± 5 µM
[6]; 10 μM GTP
  Decrease in GMP Ks value: ~ 3 fold
  Increase in Vmax value: ~ 8 fold
[6]
  Increase in NADPH Km value: ~ 2 fold
[6]; steady state kinetic analysis
  Utilization as substrate by LmGMPR: not utilized as a substrate
[7]; [15]
  Kd: 16 ± 1 µM

## COc1c(C)c2c(c(O)c1C/C=C(\C)CCC(=O)O)C(=O)OC2 [MPA, mycophenolic acid]
[9]
  Ki: 4 to 20 nM
[10]
  Effect on parasite growth: refractory to MPA
[6]
  Ki: ~20 µM
  Mode of inhibition of LmGMPR: competitive inhibitor of NADPH

## [Mg+2] [Mg^2+]
[6]; added to the reaction buffer
  Effect on LmGMPR enzymatic activity: no significant affect on enzymatic activity

## NC(=O)C1=CN([C@@H]2O[C@H](COP(=O)(O)OP(=O)(O)OC[C@H]3O[C@@H](n4cnc5c(N)ncnc54)[C@H](O)[C@@H]3O)[C@@H](O)[C@H]2O)C=CC1 [NADH]
[6]; NADH up to 5.0 mM
  Use as hydride donor for reductive deamination of GMP: failed to induce the reductive deamination of GMP

## NC(=O)C1=CN([C@@H]2O[C@H](COP(=O)(O)OP(=O)(O)OC[C@H]3O[C@@H](n4cnc5c(N)ncnc54)[C@H](OP(=O)(O)O)[C@@H]3O)[C@@H](O)[C@H]2O)C=CC1 [NADPH]
[7]; absence of GMP, shift of NADPH emission λmax, excitation 340 nm, equation 3
  Kd: 27 ± 4 µM

## O=c1[nH]cnc2nc[nH]c12 [hypoxanthine]
[2]
  Binding to LdIMPDH CBS domain: no saturable binding
[5]; concentration of 2.0 mM
  Binding to LdIMPDH: no significant binding

## Leishmania major guanosine 5'-monophosphate reductase (enzyme)
[11]
  stoichiometry N: 2

B1: Leishmania donovani inosine 5'-monophosphate dehydrogenase (enzyme, UniProt P21620 1-514, looked up)
chain: MATNNANYRIKTIKDGCTAEELFRGDGLTYNDFIILPGFIDFGAADVNISGQFTKRIRLHIPIVSSPMDTITENEMAKTMALMGGVGVLHNNCTVERQVEMVKSVKAYRNGFISKPKSVPPNTPISNIIRIKEEKGISGILVTENGDPHGKLLGIVCTKDIDYVKNKDTPVSAVMTRREKMTVERAPIQLEEAMDVLNRSRYGYLPIVNENDEVVNLCSRRDAVRARDYPHSTLDKSGRLICAAATSTRPEDKRRVAALADVGVDVLVLDSSQGNTIYQIAFIKWVKSTYPHLEVVAGNVVTQDQAKNLIDAGADGIRIGMGSGSICITQEVLACGRPQGTAVYKVAQYCASRGVPCTADGGLRQVGDICKALAIGANCAMLGGMLSGTTETPGEYFFKGGVRLKVYRGMGSLEAMSQGKESGKRYLSENEAVQVAQGVSGNVVDKGSAAKLIAYVSKGLQQSAQDIGEISFDAIREKMYAGQVLFSRRSPTAQGEGGVHSLHSYEKKLFAAKM
[12]
  stoichiometry N: 4
[13]
  stoichiometry N: 2
